How the values were obtained:
[1] = tested on: genomic DNA damage in Chinese hamster ovary (CHO) cell line AS52, clone 11-4-8; experiment: Single cell gel electrophoresis; assay type: cell-based; conditions: CHO cells, 4 h; for GTI (±SE), genotoxicity index: mean bootstrap value, calculated as (50%TDNA)^−1(10^3)
Outline: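 CHO AS52 clone 11-4-8 cells (Ham's F12, 5% FBS, 37 °C, 5% CO2) exposed to test compound, then run in microplate comet assay. %Tail DNA scored only over concentrations with viability >70%. Microgel means were averaged per concentration and tested by one-way ANOVA with Holm-Sidak versus control (P ≤ 0.05). 50% Tail DNA concentration came from regression. Bootstrap replicates gave GTI values (1/M).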

[2] = tested on: Chinese hamster ovary (CHO) cell line AS52, clone 11-4-8; experiment: CHO cell chronic cytotoxicity assay; assay type: cell-based; conditions: mean bootstrap value, calculated as (LC50)^−1(10^3); CHO cells, 72 h
[3] = CHO cell chronic cytotoxicity assay; assay type: cell-based, Chinese hamster; conditions: Chinese hamster, CHO cells, line AS52, clone 11-4-8

Compound | GTI (±SE), genotoxicity index [1] | CTI (±SE), cytotoxicity index [2] | CC50 at 72 h [3] | genotoxicity (result in words) ([1]; SCGE assay)
O=CCBr [BAL, bromoacetaldehyde] | 2.68 ± 0.11 M⁻¹ | 64.6 ± 3.5 M⁻¹ |  | 
O=CC(Cl)Br (stereo not shown) [BCAL, bromochloroacetaldehyde] | 1.61 ± 0.21 M⁻¹ | 207.4 ± 11.0 M⁻¹ |  | 
O=CC(Cl)(Cl)Br [BDCAL, bromodichloroacetaldehyde] | 2.24 ± 0.05 M⁻¹ | 51.1 ± 4.3 M⁻¹ |  | 
O=CC(Br)Br [DBAL, dibromoacetaldehyde] | 9.11 ± 0.60 M⁻¹ | 207.5 ± 2.1 M⁻¹ |  | 
O=CC(Cl)(Br)Br [DBCAL, dibromochloroacetaldehyde] | 6.99 ± 0.28 M⁻¹ | 200.2 ± 1.4 M⁻¹ |  | 
O=CC(Cl)Cl [DCAL, dichloroacetaldehyde] | 1.26 ± 0.03 M⁻¹ | 35.7 ± 0.8 M⁻¹ |  | 
O=CCI [IAL, iodoacetaldehyde] | 0.96 ± 0.03 M⁻¹ | 170.4 ± 7.3 M⁻¹ |  | 
O=CC(Br)(Br)Br [TBAL, tribromoacetaldehyde] | 3.00 ± 0.03 M⁻¹ | 279.8 ± 4.8 M⁻¹ | 3.58 µM | 
O=CC(Cl)(Cl)Cl [TCAL, trichloroacetaldehyde] |  | 0.94 ± 0.03 M⁻¹ |  | not genotoxic

From publication PMC4791037 (Environmental science & technology, 2015)
